Blank lines part the entries; values can stand above or below the molecule they belong to. The source made the active and inactive calls. The calls are words filed in the database; no cut-off is given here.
Columns and labels:
[1] = target: Amyloid-beta precursor protein (Homo sapiens) (UniProt P05067); assay: Inhibition of Amyloid beta (1 to 42) (unknown origin) self aggregation at 20 uM for 24 hrs by Thioflavin T-based fluorometric assay
How it was run: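 Aβ1–42 was HFIP-pretreated and dissolved in DMSO to a 200 μM stock. It was mixed with compound in PBS pH 7.4, compound final 20 μM. Incubation was 24 h at room temperature with shaking. 5 μM ThT in 50 mM glycine–NaOH pH 8.5 was then added. Fluorescence was read at ex 435 nm / em 490 nm. Mean ± SD of three independent measurements, each in duplicate.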

BV-2 [2] = assay: Neuroprotective activity in mouse BV2 cells assessed as inhibition of LPS-stimulated IL6 production preincubated for 3 hrs followed by LPS treatment for 12 hrs by ELISA; assay type: functional, cell-based
How it was run: (§1)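 BV-2 microglia were seeded 2 × 10^4 cells/well and pretreated 3 h with compound at 0.0016, 0.008, 0.04, 0.2 and 1 μmol/L. They were then stimulated with LPS (1 μg/mL) for 12 h. Clarified supernatants were assayed by ELISA for the named cytokine.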

BV-2 [3] = assay: Neuroprotective activity in mouse BV2 cells assessed as inhibition of LPS-stimulated IL-1beta production preincubated for 3 hrs followed by LPS treatment for 12 hrs by ELISA; assay type: functional, cell-based; how it was run: as §1
BV-2 [4] = assay: Neuroprotective activity in mouse BV2 cells assessed as inhibition of LPS-stimulated TNFalpha production preincubated for 3 hrs followed by LPS treatment for 12 hrs by ELISA; assay type: functional, cell-based; how it was run: as §1
[5] = Cytotoxicity against mouse BV2 cells assessed as cell viability at 0.008 to 5 umol/L by MTT assay in presence of LPS; assay type: cell-based; conditions: bv-2
How it was run: (§2)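 BV-2 murine microglia kept in DMEM-H with 10% FBS at 37 °C, 5% CO2. Cells seeded 1 × 10^4 cells/well and cultured 24 h. Compound then added at 0.008, 0.04, 0.2, 1 and 5 μmol/L, with or without LPS. Viability read by MTT as absorbance at 490 nm.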

[6] = target: Amyloid-beta precursor protein (Homo sapiens) (UniProt P05067); assay: Inhibition of Amyloid beta (1 to 42 residues) (unknown origin) assessed as no fibril formation at 50 uM after 4 days by atomic force microscopic analysis
How it was run: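 Aβ1–42 was pretreated with HFIP and taken up in DMSO. It was incubated in PBS pH 7.4 for 4 days at 30 °C, with or without compound. Final concentrations were 25 μM peptide and 50 μM compound. 10 μL aliquots were deposited on mica for 10 min, rinsed with water and dried under nitrogen. Samples were imaged by tapping-mode AFM.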

SH-SY5Y [7] = assay: Neuroprotective activity against LPS-stimulated toxicity in human SH-SY5Y cells using compound-conditioned media from LPS-stimulated BV2 cells by MTT assay; assay type: functional, cell-based
How it was run: (§3)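 BV-2 cells were seeded 2 × 10^4/well and pretreated 3 h with compound at 0.2, 1 and 5 μM. They were then stimulated 12 h with LPS 1 μg/mL, and the supernatant was clarified as conditioned medium. SH-SY5Y cells were seeded 5 × 10^3/well, grown 24 h and serum-starved overnight, then exposed to the conditioned medium. Viability was read by MTT at 490 nm. Mean ± SD of three independent experiments.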

[8] = target: Amyloid-beta precursor protein (Homo sapiens) (UniProt P05067); assay: Inhibition of Amyloid beta (1 to 42) (unknown origin) self aggregation for 24 hrs by Thioflavin T-based fluorometric assay
SH-SY5Y [9] = assay: Cytotoxicity against human SH-SY5Y cells at 5 uM by MTT assay; assay type: cell-based
How it was run: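 SH-SY5Y (DMEM/F-12, 10% FBS, 37 °C, 5% CO2) seeded 1 × 10^4 cells/well, grown 24 h, then exposed to compound at 0.04, 0.2, 1 and 5 μmol/L for 24 h. MTT added for a further 4 h; absorbance read at 490 nm. Mean ± SD of three independent experiments.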

[10] = target: Myeloid differentiation primary response protein MyD88 (Homo sapiens) (UniProt Q99836); assay: Inhibition of Flag-tagged MyD88-HA-tagged MyD88 (unknown origin) homodimerization transfected in HEK293 cells after 7 hrs by Co-immunoprecipitation assay; assay type: cell-based
How it was run: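 HEK293 cells were seeded at 9 × 10^5/well and transfected with Flag-MyD88 and HA-MyD88 plasmids. Compound was added 7 h after transfection at 10 and 40 μM. Cells were harvested 24 h post-transfection and lysed in RIPA. Lysates were precleared with protein A/G beads and immunoprecipitated with anti-HA on A/G beads at 4 °C. Captured Flag-MyD88 was detected by western blot.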

SH-SY5Y [11] = assay: Neuroprotective activity against LPS-induced toxicity in human SH-SY5Y cells assessed as cell viability using compound-conditioned media from LPS-stimulated BV2 cells at 5 uM by MTT assay; assay type: functional; how it was run: as §3
[12] = Cytotoxicity against mouse BV2 cells assessed as cell viability at 5 uM by MTT assay; assay type: cell-based; conditions: bv-2, 5 µM; how it was run: as §2

Chain of Amyloid-beta precursor protein (Homo sapiens) (P05067 whole entry, the tested form may be a part): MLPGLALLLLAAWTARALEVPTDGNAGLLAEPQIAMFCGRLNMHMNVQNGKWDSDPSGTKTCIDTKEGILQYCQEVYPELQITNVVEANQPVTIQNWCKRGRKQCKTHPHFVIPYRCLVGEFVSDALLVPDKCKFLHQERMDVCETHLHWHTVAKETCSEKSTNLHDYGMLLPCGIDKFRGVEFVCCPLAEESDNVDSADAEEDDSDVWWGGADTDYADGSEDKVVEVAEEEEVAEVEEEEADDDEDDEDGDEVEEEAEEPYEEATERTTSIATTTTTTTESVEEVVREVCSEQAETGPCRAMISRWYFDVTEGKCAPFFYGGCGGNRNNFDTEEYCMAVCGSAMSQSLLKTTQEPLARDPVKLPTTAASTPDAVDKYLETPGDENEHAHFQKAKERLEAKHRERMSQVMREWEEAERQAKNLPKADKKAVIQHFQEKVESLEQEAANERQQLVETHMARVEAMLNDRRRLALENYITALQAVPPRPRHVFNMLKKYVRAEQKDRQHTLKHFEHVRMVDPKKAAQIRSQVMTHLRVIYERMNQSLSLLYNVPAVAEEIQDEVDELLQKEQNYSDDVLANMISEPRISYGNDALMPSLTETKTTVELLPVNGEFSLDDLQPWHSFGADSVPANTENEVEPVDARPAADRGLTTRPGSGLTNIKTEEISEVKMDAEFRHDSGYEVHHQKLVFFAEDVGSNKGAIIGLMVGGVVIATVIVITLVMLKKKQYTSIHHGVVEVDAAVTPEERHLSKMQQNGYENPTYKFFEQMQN
Chain of Myeloid differentiation primary response protein MyD88 (Homo sapiens) (Q99836 whole entry): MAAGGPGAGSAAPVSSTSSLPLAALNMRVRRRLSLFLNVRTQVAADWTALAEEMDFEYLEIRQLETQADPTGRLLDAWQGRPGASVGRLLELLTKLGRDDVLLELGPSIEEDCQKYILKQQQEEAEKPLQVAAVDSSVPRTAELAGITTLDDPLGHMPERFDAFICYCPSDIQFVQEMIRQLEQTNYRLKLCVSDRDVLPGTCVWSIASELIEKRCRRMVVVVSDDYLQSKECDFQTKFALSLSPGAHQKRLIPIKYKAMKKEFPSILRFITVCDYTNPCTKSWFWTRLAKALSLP

Compound: COc1cccc(CN2C(=O)C[C@@H](c3cc(OC)cc(OC)c3)[C@H]([N+](=O)[O-])[C@H]2c2ccc(O)cc2)c1 (racemic)
inhibition [1]: 56.9%
Activity (BV-2 [2]): Dose-dependent effect
IC50 (BV-2 [2]): 170 nM
Activity (BV-2 [3]): Dose-dependent effect
IC50 (BV-2 [3]): 850 nM
Activity (BV-2 [4]): Dose-dependent effect
IC50 (BV-2 [4]): 20 nM

Compound: COc1cc(OC)cc([C@@H]2CC(=O)N(Cc3ccc(OC)c(OC)c3)[C@H](c3ccc(O)cc3)[C@H]2[N+](=O)[O-])c1 (racemic)
inhibition [1]: 59.1%
Activity (BV-2 [2]): Dose-dependent effect
IC50 (BV-2 [2]): 30 nM
Activity [5]: Non-toxic
inhibition [6]: Active
Activity (SH-SY5Y [7]): Dose-dependent effect
inhibition [8]: Dose-dependent effect
Activity (BV-2 [3]): Dose-dependent effect
IC50 (BV-2 [3]): 210 nM
Activity (SH-SY5Y [9]): Non-toxic
inhibition [10]: Dose-dependent effect
Activity (BV-2 [4]): Dose-dependent effect
IC50 (BV-2 [4]): 80 nM
Activity (SH-SY5Y [11]): 82.92%
Activity [12]: Non-toxic

Compound: COc1cc(OC)cc([C@@H]2CC(=O)N(Cc3ccccc3)[C@H](c3ccc(O)cc3)[C@H]2[N+](=O)[O-])c1 (racemic)
inhibition [1]: 55%

Compound: COc1cc(OC)cc([C@@H]2CC(=O)N(Cc3cccnc3)[C@H](c3ccc(O)cc3)[C@H]2[N+](=O)[O-])c1 (racemic)
inhibition [1]: 54%

Compound: COc1cc([C@@H]2[C@@H]([N+](=O)[O-])[C@H](c3ccccc3Cl)CC(=O)N2Cc2ccccc2)ccc1O (racemic)
inhibition [1]: 11.8%

Compound: COc1cccc(CN2C(=O)C[C@@H](c3ccc(C)cc3)[C@H]([N+](=O)[O-])[C@H]2c2ccc(O)cc2)c1 (racemic)
inhibition [1]: 48.9%

Compound: COc1cccc(CN2C(=O)C[C@@H](c3ccccc3Cl)[C@H]([N+](=O)[O-])[C@H]2c2ccc(O)cc2)c1 (racemic)
inhibition [1]: 50%

Compound: Cc1ccc(CN2C(=O)C[C@@H](c3ccc(C)cc3)[C@H]([N+](=O)[O-])[C@H]2c2ccc(O)cc2)cc1 (racemic)
inhibition [1]: 42.1%

Compound: O=C1C[C@@H](c2ccccc2Cl)[C@H]([N+](=O)[O-])[C@@H](c2ccc(O)cc2)N1Cc1ccccc1 (racemic)
inhibition [1]: 11.2%

Compound: O=C1C[C@@H](c2ccccc2Cl)[C@H]([N+](=O)[O-])[C@@H](c2ccc(O)cc2)N1Cc1cccnc1 (racemic)
inhibition [1]: 41.6%

Continued, in another order:

inhibition [1]: 33.1%
IC50 (BV-2 [2]): 80 nM
IC50 (BV-2 [3]): 3490 nM
IC50 (BV-2 [4]): 90 nM
Compound: COC(=O)c1ccc(CN2C(=O)C[C@@H](c3ccccc3Cl)[C@H]([N+](=O)[O-])[C@H]2c2ccc(O)cc2)cc1 (racemic)
Activity (BV-2 [2]): Dose-dependent effect
Activity (BV-2 [3]): Dose-dependent effect
Activity (BV-2 [4]): Dose-dependent effect

inhibition [1]: 36.3%
Compound: COC(=O)c1ccc(CN2C(=O)C[C@@H](c3ccccc3)[C@H]([N+](=O)[O-])[C@H]2c2ccc(O)cc2)cc1 (racemic)

inhibition [1]: 30.6%
Compound: COc1ccc(CN2C(=O)C[C@@H](c3ccc(C)cc3)[C@H]([N+](=O)[O-])[C@H]2c2ccc(O)cc2)cc1 (racemic)

inhibition [1]: 46.1%
Compound: COc1ccc(CN2C(=O)C[C@@H](c3ccccc3)[C@H]([N+](=O)[O-])[C@H]2c2ccc(O)cc2)cc1 (racemic)

inhibition [1]: 49.2%
Compound: COc1ccc(CN2C(=O)C[C@@H](c3ccccc3)[C@H]([N+](=O)[O-])[C@H]2c2ccc(O)cc2)cc1OC (racemic)

inhibition [1]: 28.7%
Compound: COc1ccc(CN2C(=O)C[C@@H](c3ccccc3Cl)[C@H]([N+](=O)[O-])[C@H]2c2ccc(O)cc2)cc1 (racemic)

inhibition [1]: 51.7%
Compound: COc1cccc(CN2C(=O)C[C@@H](c3ccccc3)[C@H]([N+](=O)[O-])[C@H]2c2ccc(O)cc2)c1 (racemic)

inhibition [1]: 39.9%
Compound: Cc1ccc(CN2C(=O)C[C@@H](c3ccccc3)[C@H]([N+](=O)[O-])[C@H]2c2ccc(O)cc2)cc1 (racemic)

inhibition [1]: 46.1%
Compound: Cc1ccc(CN2C(=O)C[C@@H](c3ccccc3Cl)[C@H]([N+](=O)[O-])[C@H]2c2ccc(O)cc2)cc1 (racemic)

inhibition [1]: 44.1%
Compound: Cc1ccc([C@@H]2CC(=O)N(Cc3ccccc3)[C@H](c3ccc(O)cc3)[C@H]2[N+](=O)[O-])cc1 (racemic)

inhibition [1]: 6.39%
Compound: O=C1C[C@@H](c2ccccc2)[C@H]([N+](=O)[O-])[C@@H](c2ccc(O)cc2)N1Cc1ccc(F)cc1 (racemic)

inhibition [1]: 43.6%
Compound: O=C1C[C@@H](c2ccccc2)[C@H]([N+](=O)[O-])[C@@H](c2ccc(O)cc2)N1Cc1ccccc1 (racemic)

inhibition [1]: 43.3%
inhibition [8]: Dose-dependent effect
Compound: O=C1C[C@@H](c2ccccc2)[C@H]([N+](=O)[O-])[C@@H](c2ccc(O)cc2)N1Cc1cccnc1 (racemic)

Reference: ChEMBL document CHEMBL3774362, “Design, synthesis, and evaluation of 2-piperidone derivatives for the inhibition of β-amyloid aggregation and inflammation mediated neurotoxicity” (Bioorg Med Chem, 2016)
